In ChEMBL document CHEMBL1148147, “New oplopane and eremophilane derivatives from Robinsonecio gerberifolius” (J Nat Prod, 2003):
Calls of active or inactive are those of the source. The rule behind the calls is not given here.

How the values were obtained:
Type in all cases: functional, cell-based
[1] = system: PC-3; assay: Cytotoxicity against human PC3 cells
Outline: (§1)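 Human cancer cell lines (HCT-15 colon, MCF-7 breast, U-251 central nervous system, PC-3 prostate, K562 leukemia) tested over a dose range using the National Cancer Institute cytotoxicity screening protocol.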

[2] = system: K562; assay: Cytotoxicity against human K562 cells; outline: as §1
[3] = system: HCT-15; assay: Cytotoxicity against human HCT15 cells; outline: as §1
[4] = system: MCF7; assay: Cytotoxicity against human MCF7 cells; outline: as §1
[5] = system: U-251; assay: Cytotoxicity against human U251 cells; outline: as §1

SMILES	IC50 [1] [µM]	IC50 [2] [µM]	IC50 [3] [µM]	IC50 [4] [µM]	IC50 [5] [µM]	Activity [1]	Activity [2]	Activity [3]	Activity [4]	Activity [5]
COc1cccc2c1C(=O)c1c(O)c3c(c(O)c1C2=O)C[C@@](O)(C(=O)CO)C[C@@H]3O[C@H]1C[C@H](N)[C@H](O)[C@H](C)O1 [DOXORUBICIN]	0.32									
C=C1C[C@@H](OC(C)=O)[C@@H](C(C)C)[C@@H]2[C@@H](C(C)=O)[C@@H](OC(=O)/C(C)=C\C)C[C@@H]12	78.7	13	43.6	33.9	13					
C/C=C(/C)C(=O)O[C@H]1C[C@@H](O)C2=CC(=O)C(=C(C)C)C[C@]2(C)[C@H]1C	33.2	> 100	> 100	> 100	24.1					
C/C=C(/C)C(=O)O[C@H]1C[C@H]2O[C@]23Cc2occ(C)c2C[C@]3(C)[C@H]1C						inactive	inactive	inactive	inactive	inactive
C/C=C(/C)C(=O)O[C@H]1C[C@@H](OC(=O)/C(C)=C/C)C2=CC(=O)C(=C(C)C)C[C@]2(C)[C@H]1C	10.7	51.1	12.8	21	17.6					
C/C=C(/C)C(=O)O[C@H]1C[C@@H](O)C2=CC(=O)C(C(C)(C)O)=C[C@]2(C)[C@H]1C						inactive	inactive	inactive	inactive	inactive
C/C=C(/C)C(=O)O[C@H]1C[C@@H](O)C2=CC(=O)C(C(C)(C)OO)=C[C@]2(C)[C@H]1C	16.5	46.3	> 100	> 100	33.7					
